Mot1-301 SUMO: SUMOylation pathway inhibition by Mot1-301 growth rescue; S. cerevisiae Mot1-301 growth rescue, ATP luminescence, 38.5C; percent above DMSO median, 100 means doubled; growth rescue, % at 18.8 µM; hit rate 1% among 320,000; AID 2716;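 active = every valid replicate shows activation above 250% relative to neutral control wells; inactive = the rest, any valid replicate at or below 250%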;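 also: OY570 slx delta 5 strain wells were the positive control but not used for scaling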
APOBEC3A inh: inhibitors of human APOBEC3A DNA deaminase. P31941. recombinant A3A, FAM/TAMRA ssDNA deamination fluorescence. inhibition, % at 20 µM. hit rate 0.41% among 330,000;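 active = at least 40% inhibition at 20 µM here, with at most 30% in a related deaminase screen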;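 also: plate controls were A3A with DMSO for no effect and wells lacking A3A enzyme for full effect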
Target sequence (P31941 whole entry, looked up): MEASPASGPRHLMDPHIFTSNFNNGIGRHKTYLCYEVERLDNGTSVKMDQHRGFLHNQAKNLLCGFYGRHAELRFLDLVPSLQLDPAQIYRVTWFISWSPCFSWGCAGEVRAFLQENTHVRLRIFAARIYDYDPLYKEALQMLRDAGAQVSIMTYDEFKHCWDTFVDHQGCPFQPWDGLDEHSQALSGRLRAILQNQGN
APOBEC3G inh: inhibitors of human APOBEC3G DNA deaminase; hit rate 0.28% among 330,000; recombinant A3G, ssDNA deamination FAM/TAMRA fluorescence; AID 493012; Q9HC16; inhibition, % at 20 µM;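 active = inhibition of at least 40% at 20 µM, with no more than 30% in the related APOBEC3A deaminase screen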;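 also: plate controls were DMSO wells with A3G for no effect and wells lacking A3G enzyme for full effect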
C2C12 statin: protects C2C12 myotubes from simvastatin toxicity; hit rate 0.78% among 330,000; rescue of ATP level, % at 7.49 µM; ATP luminescence, 48 h; scaled: DMSO 0, geranylgeraniol control 100; AID 602340;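 active = mean ATP rescue above about 67%, or every replicate alone reaching that limit, limit read from the data, passing the limit was not always enough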;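 also: myotubes were challenged with 10 µM simvastatin during compound exposure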
ASAP1 inh: blocks human ASAP1-stimulated Arf1 GTP hydrolysis | Q9ULH1 | inhibition, % at 16.5 µM | GDP FP detection | hit rate 0.19% among 360,000; in the data active = inhibition above about 25%;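 also: 0% = vehicle with enzyme and substrate and 100% = no enzyme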
Target sequence (Q9ULH1 325-724 limits assumed): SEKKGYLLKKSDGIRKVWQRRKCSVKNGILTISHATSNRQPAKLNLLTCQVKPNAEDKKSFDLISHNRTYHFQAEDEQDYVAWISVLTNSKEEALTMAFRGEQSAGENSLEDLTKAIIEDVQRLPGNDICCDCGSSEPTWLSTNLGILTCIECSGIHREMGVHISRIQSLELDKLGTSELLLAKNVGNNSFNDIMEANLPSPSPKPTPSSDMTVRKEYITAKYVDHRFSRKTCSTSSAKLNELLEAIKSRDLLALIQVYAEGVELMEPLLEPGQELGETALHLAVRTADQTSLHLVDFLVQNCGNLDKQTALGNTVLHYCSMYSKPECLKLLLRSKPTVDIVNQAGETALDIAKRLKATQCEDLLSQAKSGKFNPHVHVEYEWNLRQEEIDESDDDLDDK
ARFGAP1 inh: rat ARFGAP1 inhibition. Arfgap1-stimulated ARF1 GTP hydrolysis, GDP FP detection. inhibition, % at 16.5 µM. hit rate 0.26% among 360,000. AID 651572;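 active = inhibition above a per-plate limit, mean inhibition of low control wells plus 3 SD, cut at about 25% in these data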;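 also: 0% = DMSO wells with enzyme and 100% = wells lacking Arfgap1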
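Material – truncated rat Arfgap1 GAP domain · Buffer or medium – HEPES-based buffer, pH 7.5 · Reagent – human ARF1(Δ1-17)-GTP substrate · Dosing – 16.5 µM single point, 1.26% DMSO · Schedule – GTP hydrolysis reaction 2 h at 25 °C · Technique – GDP detection by fluorescence polarization · Benchmarks – No-Arfgap1 wells (100%) versus DMSO full-reaction wells (0%) · Repeats – single replicate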
Numbers without * were called inactive; · = not tested or not shown. Compounds with a hit are over-represented: about 2.1% of the library has one in this group of screens.

SMILES	Mot1-301 SUMO	APOBEC3A inh	APOBEC3G inh	C2C12 statin	ASAP1 inh	ARFGAP1 inh
Cc1nn2c3ccccc3n(Cc3ccccc3)c2nc1=O	-3.2	-1.5	-2.6	118.2*	8.8	-0.3
O=C(NCc1ccccc1)C1CCC(CNS(=O)(=O)c2cccs2)CC1 (stereo not given)	-27.5	-1.8	-1.9	96.6*	13.2	4.9
CNC[C@H]1Oc2ncc(-c3cccc(C(=O)N(C)C)c3)cc2C(=O)N([C@H](C)CO)C[C@H]1C	·	·	·	16.2	·	·
CCN(CC)c1ccc(C(=S)N2CCN(c3ccccc3)CC2)cc1	-0.8	-1.4	-0.3	79.8*	7.4	4.4
CCOC(=O)CNc1c(-c2ccccc2)nc2ccc(Cl)cn12	-6.4	-1.4	-2.0	98.5*	14.9	0.7
Cc1nnsc1NC(=O)OCc1ccc(C(F)(F)F)cc1	-5.2	2.1	0.2	105.5*	-2.6	0.0
CC(OC(=O)c1ccccc1NS(=O)(=O)c1cccc(N)c1)C(=O)N(C)Cc1ccccc1 (stereo not given)	-1.8	0.5	-5.0	86.1*	11.2	-9.3
Cc1cc(N2CC(C(=O)O)CC2=O)ccc1Br (stereo not given)	624.4	-1.9	-7.4	75.6*	-4.8	0.0
CCCCNS(=O)(=O)c1ccc(OCC(=O)OC)cc1	3.7	3.4	2.8	·	-0.2	-8.2
Clc1ccccc1-c1ccc2ncnc(NCc3ccc4c(c3)OCO4)c2c1	628.5*	1.7	3.2	2.2	3.0	-1.0
COc1ccc(C#Cc2cnc3c(c2)C(=O)N([C@H](C)CO)C[C@H](C)[C@H](CN(C)Cc2cccc(C(F)(F)F)c2)O3)cc1OC	·	·	·	151.9*	·	·
CC(=O)c1ccc(N2CCN(C3CCC(C(C)(C)C)CC3)CC2)cc1 (stereo not given)	256.2*	-6.6	-10.0	1.4	1.3	3.9
Cc1cc(C)n(C(=O)CCC2COc3ccccc3O2)n1 (stereo not given)	2.8	-4.0	-8.3	·	15.4	4.0
COc1cccc(/C=N/n2c(N)nc3ccccc32)c1OC	616.0	-2.5	-3.6	-19.0	-5.5	21.8
O=C(/C=C/c1ccccc1Cl)NCc1ccccc1	3.3	3.0	-0.6	144.8*	-0.6	-5.9
COCCOc1cc(-n2ccnc2SC)c(Cl)cc1Cl	-3.9	3.7	-1.5	91.6*	-11.1	-9.4
Cc1nn(C)cc1CNC(=O)Nc1ccc(Br)cc1Cl	14.2	-0.6	-3.7	3.7	-11.6	-0.3
O=C1Nc2ccc(Br)cc2C12NNc1ccccc1O2 (stereo not given)	308.7*	2.5	-1.7	8.1	9.0	18.5
Cc1cccc(NCCC(=O)c2ccc(Br)cc2)c1	-1.5	-9.4	-9.7	15.0	15.2	-6.5
CN(C)c1ccc(/C=C/C=C2/SC(=S)N(c3ccccc3)C2=O)cc1	-1.5	-5.5	-0.8	69.8*	20.3	8.3
O=C(Nc1nc(NC(=O)c2ccco2)n(-c2ccccc2)n1)c1ccccc1	3.0	-2.8	-3.3	94.2*	-0.7	5.2
Cc1ccccc1C(=O)N1CCN(c2ccc([N+](=O)[O-])c(NCc3ccco3)c2)CC1	209.1	-2.4	-1.2	129.5*	-15.5	-11.0
CCc1ccccc1N1CSC2=C(C#N)C(c3cc(OC)c(OC)cc3OC)CC(=O)N2C1 (stereo not given)	2.1	-3.2	46.1*	·	8.4	-12.0
O=C(CN1CCOCC1)N1c2ccccc2Sc2ccc(Cl)cc21	·	·	·	4.2	4.0	1.6
CCOc1ccc(/C=C/C(=O)Nc2ccc(C(N)=O)cc2)cc1OC	5.8	6.6	2.1	·	5.4	9.6
SMILES	Mot1-301 SUMO	APOBEC3A inh	APOBEC3G inh	C2C12 statin	ASAP1 inh	ARFGAP1 inh
O=C(CNc1cccc(F)c1)N1CCc2ccccc2C1	13.8	1.3	2.4	117.9*	1.4	9.2
O=C(C[C@H]1CC[C@H](NC(=O)c2ccncc2)[C@H](CO)O1)NCC1CCCCC1	·	·	·	6.6	·	·
Cc1ccc(NC(=O)C2=CN3CCS(=O)(=O)N=C3C=C2)cc1	-11.6	-1.6	-2.4	8.6	7.3	2.4
CN(C)c1ncnc2c1ncn2C1OC(CO)C(O)C1O (stereo not given)	277.2*	-1.5	-4.8	-105.6	8.3	12.8
C[C@@H]1CN([C@H](C)CO)C(=O)c2cc(-c3cncnc3)cnc2O[C@H]1CN(C)C(=O)c1cccc(F)c1	·	·	·	-3.7	·	·
C#CCOC(=O)c1ccccc1C(=O)N(CC)CC	-1.6	-0.7	-3.9	103.8*	7.8	-9.0
NC(=O)c1cc(-c2ccccc2)nc(N2CCOCC2)n1	-0.4	-2.1	-6.1	86.1*	4.0	2.6
O=[N+]([O-])c1cccnc1NCCNc1ncc(C(F)(F)F)cc1Cl	-9.2	1.9	1.5	136.4*	2.2	8.2
Cc1cc(C(=O)Nc2ccc3c(c2)C(=O)N(C)[C@@H]2CC[C@@H](CC(=O)N[C@H](C)c4ccccc4)O[C@H]2CO3)no1	·	·	·	8.9	·	·
COC(=O)C[C@H]1CC[C@H]2[C@@H](COc3ccc(NC(=O)Nc4ccccc4C)cc3C(=O)N2C)O1	·	·	·	1.3	·	·
COC(=O)c1ccc(CSc2nnc(Nc3ccc(C)cc3)s2)o1	4.3	5.6	1.6	95.1*	-2.9	10.5
COC(=O)c1ccc(CSc2nc3c(cnn3-c3ccc(C)c(C)c3)c(=O)[nH]2)o1	-4.3	-1.0	-4.6	131.9*	6.8	-1.2
Cc1ccc(F)cc1NC(=O)CCc1c(C)[nH]c(=O)c(C#N)c1C	-1.3	6.0	-4.3	-1.2	-9.6	2.0
O=C(Nc1ccc2oc(-c3ccccc3F)nc2c1)c1ccccc1F	7.7	-3.9	-6.2	-18.6	5.5	-13.3
COc1cccc(C2=NOC(C(=O)N3CCN(Cc4ccccc4)CC3)C2)c1OC (stereo not given)	-3.7	0.3	-5.7	40.9	5.2	2.3
c1ccc(-c2csc3ncnc(N4CCN(Cc5ccc6c(c5)OCO6)CC4)c23)cc1	30.5	-5.3	-9.7	0.1	2.8	1.4
O=C(COc1ccc2c3c(c(=O)oc2c1)CCC3)NCC1CCC(C(=O)O)CC1 (stereo not given)	9.4	0.8	3.2	-2.1	-14.5	-9.0
CCOC(=O)N1CCN(C(=O)Cc2ccsc2)CC1	·	-1.4	-2.0	110.3*	11.1	4.3
O=C([C@H]1[C@H](CO)[C@H]2Cn3c(cccc3=O)[C@H]2N1Cc1ccccc1Cl)N1CCOCC1	·	·	·	1.9	·	·
CCS(=O)(=O)N[C@H]1C=C[C@H](CC(=O)NCc2ccc(F)cc2)O[C@H]1CO	·	·	·	1.4	·	·
Cc1ccc(S(=O)(=O)Nc2cccc3c2O[C@@H](CN(C)Cc2ccc(Oc4ccccc4)cc2)[C@@H](C)CN([C@@H](C)CO)C3=O)cc1	·	·	·	40.1	·	·
